Test [1] relates to Mycobacterium tuberculosis. The test is described as follows: Reduction of bacterial counts in Mycobacterium tuberculosis H37Rv infected Swiss mouse lung at 25 mg/kg, po for 5 days/week after 1 month. It is filed as functional. Put shortly: (§1)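 Female 4-week-old Swiss mice were infected in the tail vein with about 2 10 6 CFU of H37Rv, grown in Dubos broth for 7 days at 37 C. Gavage started 2 weeks post-infection, 5 days/week, with rifampin given 1 h before other drugs. Lung homogenates were plated for CFU; some groups had both lungs cultured undiluted. Mann-Whitney U test.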

Test [2] deals with Mycobacterium tuberculosis. The test is described as follows: Reduction of bacterial counts in Mycobacterium tuberculosis H37Rv infected Swiss mouse lung at 25 mg/kg, po for 5 days/week after 2 months. It is filed as functional. The procedure, abridged: as §1
Test [3] has as its system Mycobacterium tuberculosis. The test is described as follows: Reduction of lung lesions in Mycobacterium tuberculosis H37Rv infected Swiss mouse at 25 mg/kg, po for 5 days/week after 1 month. In kind it is functional, organism-based. The arrangement: dose 25 mg/kg.
Test [4] concerns Mycobacterium tuberculosis. The test is described as follows: Reduction of lung lesions in Mycobacterium tuberculosis H37Rv infected Swiss mouse at 25 mg/kg, po for 5 days/week after 2 months. The arrangement: dose 25 mg/kg. It is filed as functional, organism-based.
The subject of test [5] is Mycobacterium tuberculosis. The test is described as follows: Reduction of bacterial counts in Mycobacterium tuberculosis H37Rv infected Swiss mouse lung at 100 mg/kg, po for 5 days/week after 1 month. In kind it is functional. Put shortly:
as §1

Test [6] relates to Mycobacterium tuberculosis. The test is described as follows: Reduction of lung lesions in Mycobacterium tuberculosis H37Rv infected Swiss mouse at 100 mg/kg, po for 5 days/week after 2 months. The arrangement: dose 100 mg/kg. It is filed as functional, organism-based.
Test [7] relates to Mycobacterium tuberculosis. The test is described as follows: Reduction of bacterial counts in Mycobacterium tuberculosis H37Rv infected Swiss mouse lung at 100 mg/kg, po for 5 days/week after 2 months. It is filed as functional. Put shortly: as §1
For test [8], the system named is Mycobacterium tuberculosis. Kind of test: Reduction of bacterial counts in Mycobacterium tuberculosis H37Rv infected Swiss mouse lung at 150 mg/kg, po for 5 days/week after 1 month. In kind it is functional. Put shortly:
as §1

Test [9] relates to Mycobacterium tuberculosis. The test is described as follows: Reduction of bacterial counts in Mycobacterium tuberculosis H37Rv infected Swiss mouse lung at 150 mg/kg, po for 5 days/week after 2 months. In kind it is functional. The procedure, abridged:
as §1

Test [10] deals with Mycobacterium tuberculosis. The test is described as follows: Reduction of lung lesions in Mycobacterium tuberculosis H37Rv infected Swiss mouse at 150 mg/kg, po for 5 days/week after 2 months. In kind it is functional, organism-based. The arrangement: dose 150 mg/kg.
Test [11] concerns Mycobacterium tuberculosis. The test is described as follows: Reduction of bacterial counts in Mycobacterium tuberculosis H37Rv infected Swiss mouse lung at 10 mg/kg, po for 5 days/week after 1 month. In kind it is functional. The procedure, abridged:
as §1

The test system of test [12] is Mycobacterium tuberculosis. Kind of test: Reduction of bacterial counts in Mycobacterium tuberculosis H37Rv infected Swiss mouse lung at 10 mg/kg, po for 5 days/week after 2 months. In kind it is functional. The procedure, abridged:
as §1

Test [13] deals with Mycobacterium tuberculosis. Kind of test: Reduction of lung lesions in Mycobacterium tuberculosis H37Rv infected Swiss mouse at 10 mg/kg, po for 5 days/week after 2 months. It is filed as functional, organism-based. The arrangement: dose 10 mg/kg.

The source made the active and inactive calls. The rule behind the calls is not given here.

Consider `COc1nc2ccc(Br)cc2cc1[C@@H](c1ccccc1)[C@@](O)(CCN(C)C)c1cccc2ccccc12` [BEDAQUILINE], for which the Log10 cfu came to 4.1 in test [1] and 2.3 in test [2]. The outcome in test [3] and in [4] was Active.
As to `NNC(=O)c1ccncc1` [ISONIAZID], the Log10 cfu in [1] was 4.9; in [2] it was 4.7. Besides, in test [4], the outcome was Active.
With `COc1c(N2C[C@@H]3CCCN[C@@H]3C2)c(F)cc2c(=O)c(C(=O)O)cn(C3CC3)c12` [MOXIFLOXACIN], the Log10 cfu in test [5] is recorded as 5.5; in test [7], 4.3. The outcome in [6] was Active.
For the compound `NC(=O)c1cnccn1` [PYRAZINAMIDE], the Log10 cfu in [8] came out at 6.2; in [9], 6.4. Further, the outcome in test [10] was inactive.
Turning to `CO[C@H]1/C=C/O[C@@]2(C)Oc3c(C)c(O)c4c(O)c(c(/C=N/N5CCN(C)CC5)c(O)c4c3C2=O)NC(=O)/C(C)=C\C=C\[C@H](C)[C@H](O)[C@@H](C)[C@@H](O)[C@@H](C)[C@H](OC(C)=O)[C@@H]1C` [RIFAMPIN], the Log10 cfu is on record as 6 in test [11] and 4.1 in [12]. Also, the result in test [13] was Active.

Values taken from ChEMBL document CHEMBL1142073, “Synergistic activity of R207910 combined with pyrazinamide against murine tuberculosis” (2007).
